In the library only some 1% were active in any assay of this set; here they are far more common.
b-catenin transl: modulators of beta-catenin nuclear translocation, primary screen, imaging, HeLa cells, immunofluorescence, high-content. nuclear translocation activity, % at 5 µM. hit rate 0.3% among 190,000. AID 1665, 2009;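 active means nuclear translocation activity above 50% at 5 µM, with a well cell count of 50 or more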;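 further: per-cell ratio of nuclear to cytoplasmic median beta-catenin stain intensity; plate controls were DMSO negative control for no effect and GSK-3 inhibitor IX positive control for full effect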
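Test system: human HeLa cell line; Doses: 5 µM primary, 0.02–20 µM confirmation; Incubation: 24 h compound exposure, 37°C; Detection: beta-catenin immunofluorescence imaging with DAPI; Read-out: beta-catenin nuclear/cytoplasmic ratio, % activation.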
MT stabilize HCS: microtubule stabilizers in HeLa cells, primary screen, imaging, high-content imaging; AID 2205, 2009; hit rate 0.83% among 200,000; HeLa tubulin immunostaining HCS, 24 h; share of cells brighter than vehicle mean+2SD; % tubulin-high responders, % at 10 µM;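 active means plate Z-score above 3 for both tubulin-high and condensed-nucleus cell shares, with cell loss under 80%, at 10 µM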;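 further: anti alpha tubulin signal scored within the nucleus-defined area of each cell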
PKD1 inh: inhibitors of human PKD1 kinase, biochemical, fluorescence polarization; inhibition, % (concentration not given with the values); hit rate 0.056% among 200,000; PKD1 kinase fluorescence polarization assay; Serine/threonine-protein kinase D1 (Homo sapiens), Q15139; in the data active means inhibition above about 50%
ABCG2 inh: ABCG2 efflux pump inhibitors, primary screen, multiplex with ABCB1, IgMXP3 cells, flow cytometry. JC-1 efflux. Broad substrate specificity ATP-binding cassette transporter ABCG2 (Homo sapiens), Q9UNQ0. hit rate 0.1% among 190,000. inhibition, % at 6.6 µM;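 active means inhibition above 80%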;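 further: 0% = DMSO and 100% = nicardipine control wells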
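Times: 10 min at 25 °C | Test system: Two drug-resistant human cell lines, ABCG2 and ABCB1 | Quantity: 3 million cells/mL final, two lines in 1:1 ratio | Signal: Flow cytometry, 530 nm JC-1 signal | Dosing: Compound at 6.6 µM | Controls: Nicardipine and DMSO wells | Reagent: JC-1 as fluorescent efflux pump substrate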
ABCB1 inh: ABCB1 efflux pump inhibitors, primary screen, cell-based, multiplex, flow cytometry, ABCG2 counter-screen. ATP-dependent translocase ABCB1 (Homo sapiens), P08183. CCRF-Adr cells, JC-1 efflux. inhibition, % at 6.6 µM. hit rate 0.067% among 190,000. AID 1326, 2008; in the data active means inhibition above about 40%;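 further: 0% = vehicle and 100% = reference inhibitor; higher value means more JC-1 retained so stronger ABCB1 efflux block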
Target sequence (P08183 whole entry, looked up): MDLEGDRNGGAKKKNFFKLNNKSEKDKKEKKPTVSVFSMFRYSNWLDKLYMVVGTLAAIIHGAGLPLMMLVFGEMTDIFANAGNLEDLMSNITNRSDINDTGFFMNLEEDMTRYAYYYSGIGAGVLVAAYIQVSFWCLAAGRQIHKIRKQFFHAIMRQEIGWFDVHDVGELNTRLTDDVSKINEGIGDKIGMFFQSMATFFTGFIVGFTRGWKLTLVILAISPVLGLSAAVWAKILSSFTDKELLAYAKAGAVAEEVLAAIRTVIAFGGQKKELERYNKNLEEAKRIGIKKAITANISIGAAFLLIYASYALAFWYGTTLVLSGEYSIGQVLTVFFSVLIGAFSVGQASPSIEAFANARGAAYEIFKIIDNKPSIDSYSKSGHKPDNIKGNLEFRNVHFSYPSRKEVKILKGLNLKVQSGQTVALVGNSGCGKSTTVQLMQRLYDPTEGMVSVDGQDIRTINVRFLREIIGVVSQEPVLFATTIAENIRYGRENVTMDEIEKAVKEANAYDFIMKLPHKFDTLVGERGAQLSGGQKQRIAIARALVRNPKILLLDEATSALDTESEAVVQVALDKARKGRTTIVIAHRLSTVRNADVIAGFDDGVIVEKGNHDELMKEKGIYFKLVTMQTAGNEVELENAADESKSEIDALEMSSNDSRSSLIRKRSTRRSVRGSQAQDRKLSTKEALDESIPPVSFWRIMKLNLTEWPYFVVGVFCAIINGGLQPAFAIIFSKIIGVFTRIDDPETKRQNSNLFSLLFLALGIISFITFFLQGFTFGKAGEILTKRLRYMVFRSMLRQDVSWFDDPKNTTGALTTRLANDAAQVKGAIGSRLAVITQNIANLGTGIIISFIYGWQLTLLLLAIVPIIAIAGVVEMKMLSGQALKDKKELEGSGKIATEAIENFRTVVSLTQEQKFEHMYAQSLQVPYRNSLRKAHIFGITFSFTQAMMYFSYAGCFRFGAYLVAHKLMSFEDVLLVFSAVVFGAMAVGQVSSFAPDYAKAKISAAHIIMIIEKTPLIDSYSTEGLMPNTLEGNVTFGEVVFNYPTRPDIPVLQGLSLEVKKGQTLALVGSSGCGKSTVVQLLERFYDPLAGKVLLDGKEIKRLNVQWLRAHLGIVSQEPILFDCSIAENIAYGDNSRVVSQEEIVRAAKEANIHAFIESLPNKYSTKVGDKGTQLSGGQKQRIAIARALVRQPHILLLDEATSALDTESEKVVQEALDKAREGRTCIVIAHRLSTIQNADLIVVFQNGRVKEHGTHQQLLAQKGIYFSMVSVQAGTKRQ
ABCB1 single pt: ABCB1 efflux pump inhibitors, confirmation, cell-based, single point, ABCG2 counter-screen; hit rate 7% among 270; CCRF-Adr cells, JC-1 efflux, flow cytometry; inhibition, % at 6.6 µM; shares compounds with ABCG2 inh;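 active means inhibition of pump activity above 50%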;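 further: 0% = DMSO and 100% = nicardipine full pump inhibition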
ABCG2 single pt: ABCG2 efflux pump inhibitors, confirmation, single point, IgMXP3 cells, ABCB1 counter-screen paired. hit rate 6% among 270. JC-1 efflux, flow cytometry. AID 1453, 2008. shares compounds with ABCG2 inh. inhibition, % at 6.6 µM;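 active means inhibition above 50%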;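 further: 0% = DMSO wells and 100% = nicardipine pump inhibitor wells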
IgMXP3 fluor: compound autofluorescence in ABCG2-expressing IgMXP3 cells, confirmation, artefact control for ABC transporter inhibitor project, cell-based, 488/530 nm, flow cytometry; shares compounds with ABCG2 inh; compound autofluorescence 488/530 nm; active compounds read high; fluorescence at 6.6 µM; hit rate 30% among 270; AID 1480, 2009;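 active means fluorescence in ABCG2-expressing cells above the plate's control-well mean plus 3 SD, cut at about 15 in these data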;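 further: median cell fluorescence with compound minus that of DMSO-treated control cells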
CCRF autofluor: compound autofluorescence in ABCB1-expressing CCRF-Adr cells, confirmation, artefact control for ABC transporter inhibitor project, cell-based, 488/530 nm, flow cytometry | fluorescence at 6.6 µM | compound autofluorescence 488/530 nm; active compounds read high | hit rate 30% among 270 | AID 1483, 2009 | shares compounds with ABCG2 inh;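 active means fluorescence beyond the plate control mean plus 3 SD, with a fluorescence-to-maximum score over 2, cut at about 25 in these data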
* = called active by the depositor; nt = not tested or not shown; + = active, no number.

SMILES | b-catenin transl | MT stabilize HCS | PKD1 inh | ABCG2 inh | ABCB1 inh | ABCB1 single pt | ABCG2 single pt | IgMXP3 fluor | CCRF autofluor
COc1cccc(CNC(=O)C(=O)NCC(c2ccco2)N2CCOCC2)c1 (configuration not stated) | -2.6 | 1.9 | -3.4 | 65.4 | 65.1* | -0.1 | 0.7 | -0.14 | 4.31
Cc1sc2ncnc(NCC3COc4ccccc4O3)c2c1C (configuration not stated) | -0.1 | 3.3 | 10.1 | 82.1* | 0.4 | 1.2 | 28.3 | -2.09 | -2.99
CCOC(=O)Nc1sc2c(c1C#N)CCCC2 | nt | 1.7 | -5.4 | 0.6 | 0.0 | nt | nt | nt | nt
O=C(COc1ccc(/C=N/NC(=O)c2ccccc2O)cc1)Nc1ccccc1 | -2.0 | 1.0 | 1.0 | 0.7 | 0.3 | nt | nt | nt | nt
CC(C)C(NS(=O)(=O)c1ccccc1)C(=O)OCc1cc([N+](=O)[O-])cc2c1OCOC2 (configuration not stated) | 4.5 | 4.8 | 3.1 | 89.4* | 2.5 | 1.3 | 10.3 | 1.66 | -0.99
Cc1ccc(-n2nnnc2CCl)cc1 | 0.2 | 2.8 | -3.8 | 0.7 | 0.1 | nt | nt | nt | nt
CN1CCN(C2=CC3=CC(=C(C#N)C#N)CCC3CC2)CC1 (configuration not stated) | 1.2 | 5.3 | -2.3 | 85.0* | + | 68.4* | 53.3* | 28.8* | 46.8*
COc1ccc(C(=O)Oc2cc3c4c(c2)C(C)=CC(C)(C)N4C(=O)C3=O)cc1OC | 0.6 | 2.9 | -9.2 | 90.6* | 24.4 | 20.3 | 28.5 | 13.5 | 7.41
Cc1cc(C)n2nc(C(=O)Nc3ccc4c(c3)CCC4)nc2n1 | -2.6 | 1.8 | -2.1 | 3.6 | 0.5 | nt | nt | nt | nt
COc1cc(C2C(C#N)=C(N)Oc3c2ccc2ccccc32)ccc1OCC(=O)Nc1ccc(C)cc1 (configuration not stated) | 27.5 | 24.9 | -5.0 | 0.3 | 0.3 | nt | nt | nt | nt
CCOC(=O)CNC(=O)C(CC(C)C)NC(=O)C1CCCCC1 (configuration not stated) | 10.2 | 1.4 | 1.4 | -0.3 | 0.7 | nt | nt | nt | nt
Cc1nc(CSc2nc3[nH]ncc3c(=O)n2-c2ccccc2)cs1 | nt | 3.5 | 0.7 | 1.9 | 0.4 | nt | nt | nt | nt
CC1=Nc2ccccc2/C1=C/c1c(N)n2c(S(=O)(=O)CC(C)C)nsc2nc1=O | 0.0 | 3.4 | -4.6 | -1.1 | -0.8 | nt | nt | nt | nt
c1ccc(CN2CCN(c3nc(-c4ccccn4)nc4ccccc34)CC2)cc1 | -5.9 | 6.1 | 7.0 | 32.7 | 48.0* | 37.3 | 18.8 | 2.06 | 12.8
O=C(Nc1cccc(O)c1)c1cc(-c2ccco2)on1 | 2.3 | 3.2 | 2.9 | 5.3 | 0.4 | nt | nt | nt | nt
CC(=O)Nc1ccc(C(=O)NCC(=O)OCc2c(F)cccc2Cl)cc1 | -3.2 | 1.6 | 1.5 | 21.6 | 0.6 | nt | nt | nt | nt
COc1ccc(NC(=O)CCC2CCCCC2)cc1S(=O)(=O)N1CCCCC1 | -0.7 | 8.1 | 3.5 | 80.8* | 2.3 | 25.8 | 9.2 | 8.01 | 11.4
COc1ccccc1Nc1nc2nonc2nc1N1CCCCC1C (configuration not stated) | -0.9 | 1.5 | -4.2 | 87.0* | 11.8 | 18.7 | 28.8 | 30.3* | -0.79
OC1(c2cccc(C(F)(F)F)c2)CCN(c2ccc(-c3ccccc3)nn2)CC1 | 5.0 | 2.0 | -0.8 | 92.6* | 1.6 | 14.1 | 37.0 | 8.36 | 51.3*
N#CC(C#N)=C1C=C2C=C(N3CCCCCC3)CCC2CC1 (configuration not stated) | -0.8 | 2.7 | -38.3 | 55.5 | 115.6* | 138.5* | 46.3 | 46.1* | 131*
O=C(CNC(=O)c1ccc2c(c1)OCO2)N/N=C/c1cccc([N+](=O)[O-])c1 | -1.9 | 0.8 | 0.3 | 0.3 | 0.0 | nt | nt | nt | nt
O=c1/c(=C\c2cccnc2)sc2nc3ccccc3n12 | -2.9 | 3.9 | -4.6 | 80.9* | 1.6 | 1.3 | 19.3 | -1.34 | -3.04
CCC(=O)Nc1ccc(C(=O)N/N=C/c2cc(Br)c(OC)cc2OC)cc1 | -2.0 | 4.0 | -6.8 | -2.3 | -0.8 | nt | nt | nt | nt
COc1cc(OC)cc(C(=O)N[C@H](C(=O)Nc2nc(-c3cc(OC)ccc3OC)cs2)C(C)C)c1 | 1.3 | 3.0 | -7.8 | 46.6 | 4.7 | 5.6 | 35.3 | -1.79 | -3.84
Cc1ccc(NC(=S)/N=C(\N)Nc2nc(C)c3cc(C)c(C)cc3n2)cc1C | 0.3 | 1.6 | 4.8 | -2.6 | -1.2 | nt | nt | nt | nt
SMILES | b-catenin transl | MT stabilize HCS | PKD1 inh | ABCG2 inh | ABCB1 inh | ABCB1 single pt | ABCG2 single pt | IgMXP3 fluor | CCRF autofluor
CCN(C(=O)CSc1nc(-c2ccccc2)c(-c2ccccc2)[nH]1)C1CCS(=O)(=O)C1 (configuration not stated) | 3.2 | 1.1 | -0.5 | 1.7 | 0.5 | nt | nt | nt | nt
CC1=Nc2ccccc2/C1=C\c1nc(-c2ccc(C(F)(F)F)cc2)oc1O | 1.1 | 2.6 | -2.4 | 49.2 | 44.1* | -23.0 | 12.9 | 68.7* | 201*
COc1ccccc1NC(=O)/C(=C/c1cccc([N+](=O)[O-])c1)c1ccccc1 | -2.5 | 2.3 | 0.8 | 56.8 | 3.2 | -0.9 | 24.4 | 4.81 | 12.5
CN(C)c1ccc(/C=c2\sc3nc(-c4ccccc4)nn3c2=O)cc1 | -1.7 | 2.8 | -49.8 | 63.0 | 45.9* | 14.9 | 14.9 | 79.6* | 61.2*
COc1ccc(Cl)cc1NC(=O)COC(=O)CCCN1C(=O)c2ccccc2C1=O | -0.4 | 6.0 | 0.7 | 3.5 | 1.5 | 1.4 | 19.6 | -1.39 | 0.16
O=C(N/N=C1\CCCc2c1[nH]c1ccc([N+](=O)[O-])cc21)c1ccncc1 | 2.6 | 4.0 | -4.2 | 113.8* | 0.5 | 4.4 | 39.1 | -1.14 | -0.09
COc1ccc(OC)c(-n2c(C)ccc2-c2ccc(S(C)(=O)=O)cc2)c1 | -3.4 | 1.1 | -0.6 | 1.6 | 0.3 | nt | nt | nt | nt
CCOc1ccc(OCC)c(NC(=O)C2CCCN(c3nc(C)cc(C)n3)C2)c1 (configuration not stated) | -5.5 | 1.3 | -5.7 | 101.1* | 2.4 | 7.8 | 27.6 | 2.71 | 9.66
c1cncc(-c2nc(-c3cccs3)cs2)c1 | -5.3 | 4.1 | -1.7 | 3.8 | 0.2 | nt | nt | nt | nt
COc1ccc(/C=N/NC(=O)c2cccnc2)cc1CN1CCN(c2ccc(F)cc2)CC1 | 1.0 | 3.4 | 2.5 | 8.7 | 44.8* | 34.9 | 11.8 | -1.84 | -3.84
COc1ccc(/C(C)=N\NC(=O)c2ccc3c(c2)OCO3)cc1OC | -1.7 | 4.0 | 0.5 | 1.7 | 0.3 | nt | nt | nt | nt
COC(=O)C(CC(=O)c1ccc(Br)cc1)n1ccnc1 (configuration not stated) | 1.1 | 3.8 | -13.3 | 0.1 | 0.3 | nt | nt | nt | nt

Compound activity (PubChem)
